# From publication PMC6190495 (Journal of Pharmaceutical Analysis, 2018)
# Read-outs that look alike come from different tables or passages of the source.
# Assays:
# [1] = cited from earlier work
# [2] = cited from earlier work; remark: listed apart in the source
# [3] = assay type: in vivo, human; details: for Tmax / concentration at 2 h / half-life: human, po; for AUC0-t: single oral tablet 4/1.25 mg, fasting, mean ± SD
# Procedure, shortened: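 Ten healthy Chinese volunteers, fasted at least 10 h overnight, took one oral ACE-inhibitor/diuretic combination tablet (4 mg/1.25 mg) with 240 mL warm water. Blood was drawn into two K2EDTA tubes pre-dose and at 0.25–48 h. One tube was spun (3000 rpm, 10 min) for plasma and the other kept as whole blood, both stored at −80 °C. Parent drugs were extracted by acetonitrile precipitation and the metabolite by 14% perchloric acid, then measured by LC-MS/MS against internal standard. AUC0-t ran to 6 h for the ACE inhibitor and to 48 h otherwise.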
# [4] = whole blood, dose 1.5 mg, indapamide sustained-release tablets, ref 11
# [5] = whole blood, dose 1.5 mg, indapamide sustained-release tablets, ref 21
Tmax ([3]; plasma) [h],concentration at 2 h ([3]; plasma) [ng/mL],half-life ([3]; plasma) [h],Tmax ([3]; whole blood) [h],concentration at 2 h ([3]; whole blood) [ng/mL],half-life ([3]; whole blood) [h],SMILES,"Cmax ([2]; plasma, dose 4 mg, ref 22) [ng/mL]","Tmax ([2]; plasma, dose 4 mg, ref 22) [h]","Cmax ([2]; plasma, dose 4 mg, ref 24) [ng/mL]","Tmax ([2]; plasma, dose 4 mg, ref 24) [h]","AUC0-t ([2]; plasma, dose 4 mg, t = 120 h) [ng·h/mL]",also measured
1.8 ± 0.8,5.32,13.4 ± 2.4,1.6 ± 0.6,14.9,13.5 ± 1.6,"CC1Cc2ccccc2N1NC(=O)c1ccc(Cl)c(S(N)(=O)=O)c1 (stereo not shown) [Indapamide, indapamide]",,,,,,"Binding to the red blood cell [1]: high binding to the red blood cell; Tmax ([2]; whole blood, dose 1.25 mg): 2.4 ± 1.1 h; AUC0-t ([2]; whole blood, dose 1.25 mg, t = 96 h): 1152 ± 429 ng·h/mL; Cmax [2, 4]: 43.6 ± 16.1 ng/mL; Tmax [2, 4]: 10.3 ± 5.3 h; Cmax [2, 5]: 41.1 ± 7.6 ng/mL; Tmax [2, 5]: 8.0 ± 3.0 h; AUC0-t ([2]; whole blood, dose 1.5 mg, indapamide sustained-release tablets, t = 96 h, ref 11): 1318 ± 303 ng·h/mL; AUC0-t ([2]; whole blood, dose 1.5 mg, indapamide sustained-release tablets, t = 96 h, ref 21): 1268 ± 279 ng·h/mL; AUC0-t ([3]; whole blood, t = 48 h): 882 ± 126 ng·h/mL"
0.65 ± 0.1,11.1,0.96 ± 0.3,0.7 ± 0.2,7.35,1.11 ± 0.4,"CCC[C@H](N[C@@H](C)C(=O)N1[C@H](C(=O)O)C[C@@H]2CCCC[C@@H]21)C(=O)OCC [Perindopril, perindopril]",63.9 ± 18.0,0.66 ± 0.2,72 ± 20,0.75,106 ± 32,"Binding in blood [1]: bind mainly to plasma protein in blood; Cmax ([2]; plasma, dose 4 mg, ref 16): 36.5 ± 11.4 ng/mL; Tmax ([2]; plasma, dose 4 mg, ref 16): 0.66 ± 0.2 h; AUC0-t ([2]; plasma, dose 4 mg, t = 5 h): 70.3 ± 14.4 ng·h/mL; AUC0-t ([2]; plasma, dose 4 mg, t = 96 h): 41.7 ± 10.0 ng·h/mL; AUC0-t ([3]; plasma, t = 6 h): 51.4 ± 12.8 ng·h/mL"
6.4 ± 1.3,2.49,17 ± 6.5,5.8 ± 1.1,1.31,18.2 ± 7.3,"CCC[C@H](N[C@@H](C)C(=O)N1[C@H](C(=O)O)C[C@@H]2CCCC[C@@H]21)C(=O)O [Perindoprilat, perindoprilat]",5.91 ± 2.9,6.3 ± 1.2,4.9 ± 2.7,6,191 ± 76,"Cmax ([2]; plasma, dose 4 mg, one significant digit): 5 ± 2 ng/mL; Tmax ([2]; plasma, dose 4 mg, ref 23): 4.3 ± 2.9 h; AUC0-t ([2]; plasma, dose 4 mg, t = 72 h, ref 22): 111 ± 18.4 ng·h/mL; AUC0-t ([2]; plasma, dose 4 mg, t = 72 h, ref 23): 92 ± 30 ng·h/mL; AUC0-t ([3]; plasma, t = 48 h): 108 ± 34.7 ng·h/mL"
